Experimental data gathered from unrelated publications.
Compare with care: the assays were run in different laboratories.
ALK: ALK tyrosine kinase receptor (ALK, Homo sapiens, UniProt Q9UM73)
ALK C1156Y: ALK tyrosine kinase receptor (ALK, Homo sapiens, UniProt Q9UM73, C1156Y)
ALK L1196M: ALK tyrosine kinase receptor (ALK, Homo sapiens, UniProt Q9UM73, L1196M)

With `O=C1NC(=O)c2cc(Nc3ccc(F)cc3)c(Nc3ccc(F)cc3)cc21` the remaining signal was 92.6% (ALK; cell-free assay; 0.5 µM).
With `c1cnn2ncc(-c3ccnc(N4CCC45COC5)n3)c2c1` the remaining binding was 78% (ALK; binding; 1 µM).
`CC/C(=N\NC(=O)NCc1cccc(O)c1)c1ccc(O)c(C)c1O` gave an inhibition of 4.8% (ALK tyrosine kinase receptor (ALK, Homo sapiens, UniProt Q9UM73, R1275Q); enzyme activity; inhibitor; 0.1 µM).
For `COc1ccnn2ncc(-c3ccnc(N(C)C)n3)c12`, the remaining binding was 100% (ALK C1156Y; binding; 1 µM).
`CN(C(=O)c1ccccc1)c1cc(N(C)c2ccc3c(c2)CCc2ccc(C(=O)NCCN4CCOCC4)cc2C3=O)ccc1F` gave a remaining binding of 100% (ALK L1196M; cell-free assay; competition with immobilised ligand; 1 µM).
With `N[C@@H]1CCN(c2nccc(-c3cnn4ncccc34)n2)C1` the remaining binding was 65% (ALK C1156Y; binding; 1 µM).
For `N#CCCc1ccc2c(c1)-c1[nH]c3ccc([N+](=O)[O-])cc3c1CC(=O)N2`, the remaining signal was 78.8% (ALK; cell-free assay; 0.5 µM).
With `CN([C@@H]1CCc2c(CC(=O)O)c3ccccc3n2C1)S(=O)(=O)c1ccc(F)cc1` the remaining binding was 78% (ALK; cell-free assay; competition with immobilised ligand; 1 µM).
For `C=CC(=O)Nc1cc(Nc2nccc(Nc3cc(Cl)c(F)cc3C(C)(C)O)n2)c(OC)cc1N1CC[C@@H](N(C)C)C1`, the inhibition was 86% (ALK; enzyme activity; inhibitor; 1 µM).
`COc1cc(Cl)c(C(=O)N[C@@H](CN[C@H]2CC[C@@H](N)CC2)Cc2ccc(C#N)cc2)cc1-c1ccc(CN[C@H](C)c2ccc(C)cc2)o1` has a remaining activity of 96% (ALK; enzyme activity; inhibitor; 1 µM).
For `CNCc1ccc(-c2cc(-c3nc(-c4ccc(S(=O)(=O)C(C)C)cc4)cnc3N)on2)cc1`, the inhibition was 4% (ALK; enzyme activity; inhibitor; 2 µM).
`Cc1sc(C(=O)NC2COC2)cc1-n1cc(NC(=O)Nc2c(F)cccc2Cl)cn1` has a remaining activity of 100% (ALK; enzyme activity; inhibitor; 10 µM).
`O=C(NCc1ncc(C(F)(F)F)cc1Cl)c1ccc2c(c1)C1(CCS(=O)(=O)CC1)[C@H](C1CC1)N2S(=O)(=O)c1ccc(F)cc1` has a remaining binding of 98% (ALK; cell-free assay; competition with immobilised ligand; 1 µM).
The remaining binding of `C[C@H]1CCN(c2nccc(-c3cnn4ncccc34)n2)C1` is reported as 100% (ALK L1196M; binding; 1 µM).
For `COc1ccc2c(c1)O[C@@H](c1ccc(OC)c(OC)c1)C[C@H]2NC(=O)C1(c2ccc3c(c2)OC(F)(F)O3)CC1`, the remaining binding was 100% (ALK; cell-free assay; competition with immobilised ligand; 1 µM).
For `CNC(=O)c1cc2c(Oc3ccc(NC(=O)C4(C(=O)Nc5ccc(F)cc5)CC4)cc3)ccnc2cc1OC`, the inhibition was 81% (ALK; enzyme activity; inhibitor; radiometric; 1 µM).
`N#CC1(c2ccccn2)CCN(Cc2cc(C(=O)N3CCCC3)c(=O)n3ccccc23)CC1` gave a remaining binding of 100% (ALK; cell-free assay; competition with immobilised ligand; 1 µM).
With `COc1cc2nccc(Oc3ccc(NC(=O)c4c5n(n(-c6ccc(F)cc6)c4=O)CCCC5)cc3)c2cc1OC` the inhibition was -23% (ALK; enzyme activity; inhibitor; 0.1 µM).
`O=C1Nc2ccc(Cl)cc2C1=Cc1cc(Cl)c(O)c(Cl)c1` has a remaining signal of 65.8% (ALK; cell-free assay; 0.5 µM).
For `O=C(NCCCC1CCCCC1)c1ccc(CNC(=O)c2cnn(-c3ccccc3)c2C(F)(F)F)cc1`, the remaining binding was 100% (ALK L1196M; cell-free assay; competition with immobilised ligand; 0.1 µM).
For `Cc1ccc(C(=O)Nc2ccc(CN3CCN(C)CC3)c(C(F)(F)F)c2)cc1C#Cc1cnc2cccnn12`, the remaining signal was 81% (ALK; cell-free assay; 23.5 nM).
`Nc1ncnc2occ(-c3ccc(NC(=O)Nc4cc(C(F)(F)F)ccc4F)cc3)c12` has a remaining signal of 1.8% (ALK L1196M; cell-free assay; 20 µM).
With `Cc1ccc(Nc2nccc(N(C)c3ccc4c(C)n(C)nc4c3)n2)cc1S(N)(=O)=O` the inhibition was 1% (ALK; enzyme activity; inhibitor; 0.3 µM).
`Cc1cc(NC(=O)c2cccc3cc(-c4cccc5[nH]nc(N)c45)ccc23)ccc1F` has an activity vs control of 140% (ALK; enzyme activity; inhibitor; 0.1 µM).
`Cc1ccc(C(=O)NCc2ccsc2)cc1C#Cc1cn(C(C)C)c2ncnc(N)c12` gave an activity vs control of 103% (ALK; enzyme activity; inhibitor; 1 µM).
`CCN(CC)CCNC(=O)c1c(C)[nH]c(/C=C2\C(=O)Nc3ccc(F)cc32)c1C` has a remaining activity of 73% (ALK; enzyme activity; inhibitor; 0.1 µM).
`CC(C)c1ccc(NC(=O)c2cccs2)c(-c2nc3ccccc3[nH]c2=O)c1` gave an activity vs control of 92% (ALK; enzyme activity; inhibitor; 1 µM).
The remaining activity of `CC(C)(O)[C@H]1CC[C@H](Nc2ccc3ncc(-c4cccc(C(F)(F)F)c4)n3n2)CC1` is reported as 57% (ALK; enzyme activity; inhibitor; 1 µM).
`O=C(O)c1cc(-c2ccc(C3CCNCC3)cc2)c2ccc(-c3ccc(C(F)(F)F)cc3)cc2c1` gave a remaining binding of 100% (ALK; cell-free assay; competition with immobilised ligand; 1 µM).
With `O=C(CSc1nc2nccnc2c(=O)n1CCc1ccccc1)Nc1nccs1` the inhibition was 11% (ALK; enzyme activity; inhibitor; 10 µM).
With `CN(CCCC(F)(F)F)c1nccc(-c2cnn3ncccc23)n1` the remaining binding was 100% (ALK C1156Y; binding; 1 µM).
The inhibition of `COc1cc2ncnc(Nc3ccc(Oc4ccccc4)c(C)c3C)c2cc1OC` is reported as -3% (ALK; enzyme activity; inhibitor; 1 µM).
For `CNC(=O)c1cc(Oc2ccc(NC(=O)Nc3ccc(Cl)c(C(F)(F)F)c3)cc2)ccn1`, the inhibition was -16% (ALK; enzyme activity; inhibitor; 0.3 µM).
`CNCc1ccccc1-c1csc([C@H](C)Nc2nc(C)nc3cc(OC)c(OC)cc23)c1` gave a remaining binding of 100% (ALK C1156Y; cell-free assay; competition with immobilised ligand; 1 µM).
For `CN(C)c1ncc(F)c(-c2cnn3ncccc23)n1`, the remaining binding was 90% (ALK; binding; 1 µM).
`Cc1[nH]c(/C=C2\C(=O)Nc3ccc(F)cc32)c(C)c1C(=O)N[C@H]1CCN(C(=O)N(C)C)C1` gave a remaining activity of 109% (ALK; enzyme activity; inhibitor; 0.1 µM).
`Cc1ccc(NC(=O)c2ccc(CN3CCN(C)CC3)cc2)cc1Nc1nc(-c2cccnc2)cs1` has a remaining signal of 103% (ALK; cell-free assay; 0.5 µM).
